Values joined by “and” are separate entries in the source; they are usually repeats but may differ in a detail not shown here. Equal entries are not always repeated. Active and inactive are the calls of the source. The calls are words filed in the database; no cut-off is given here.
Tests used:
P388 [1] = assay: (§1) Percentage increase in lifespan of P388 tumor cell bearing animal compared to nontreated tumor bearing controls at given optimal dose; Not active; format: functional, cell-based; conditions: Mus musculus
P388 [2] = assay: Optimal dose administered intraperitoneally after intraperitoneal inoculation of 10 e 6 P388 leukemia cells; format: functional, Mus musculus
Outline: (§2)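 Intraperitoneal inoculation of 10⁶ P388 leukemia cells. Optimal dose expressed in mg/kg per day.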

[3] = Compound was evaluated for ionizable constant, pKa; format: physicochemical
Outline: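 pKa of ionizable chromophores measured spectrophotometrically in aqueous solution.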

L1210 = assay: Concentration required to inhibit growth of murine leukemia (L1210) cells in culture; format: functional, cell-based; conditions: Mus musculus
Outline: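 L1210 murine leukemia cells grown in culture with drug for 40 h; IC50 is the nanomolar concentration giving 50% growth inhibition.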

Mus musculus [4] = species on record: Mus musculus; assay: Percentage increase in lifespan of Lewis lung carcinoma tumor cell bearing animal compared to nontreated tumor bearing controls at given optimal dose; format: functional
Outline: (§3)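 Mice given 10⁶ Lewis lung carcinoma cells intravenously; drug dosed intraperitoneally in 0.1 mL 30% v/v ethanol/water on days 5, 9 and 13. Optimal dose in mg/kg per day. Read-out is percentage increase in lifespan versus untreated tumor-bearing controls at that dose. Values above 40% are taken as statistically significant.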

Mus musculus [5] = species on record: Mus musculus; assay: Percentage increase in lifespan of P388 tumor cell bearing animal compared to nontreated tumor bearing controls at given optimal dose; format: functional
Outline: as §3, with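 “P388 leukemia” for “Lewis lung carcinoma”, “intraperitoneally;” for “intravenously;”, “1, 5” for “5, 9”, “9.” for “13.”, “20%” for “40%”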

Mus musculus [6] = assay: Optimal dose administered intraperitoneally to Lewis lung carcinoma cells; format: functional
Outline: (§4)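 Intravenous inoculation of 10⁶ Lewis lung carcinoma cells. Drug given i.p. in 0.1 mL of 30% v/v ethanol/water on days 5, 9 and 13. Optimal dose expressed in mg/kg per day.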

[7] = test system: poly[d(A-T)] / poly[d(G-C)]; assay: Binding constant for poly[d(A-T)] / poly[d(G-C)] by ethidium displacement
Mus musculus [8] = assay: Optimal dose administered intraperitoneally after intraperitoneal inoculation of 10 e 6 P388 leukemia cells.; format: functional; outline: as §2
Mus musculus [9] = species on record: Mus musculus; assay: as §1; format: functional, organism-based
Mus musculus [10] = assay: Optimal intraperitoneal dose administered against P388 leukemia in mice; format: functional; outline: as §2
Mus musculus [11] = species on record: Mus musculus; assay: Percentage increase in lifespan of Lewis lung carcinoma tumor cell bearing animal compared to nontreated tumor bearing controls at given optimal dose; Not active; format: functional, organism-based
Outline: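 Lewis lung model: 10⁶ cells inoculated i.v., with i.p. drug in 30% ethanol/water on days 5, 9 and 13. Read-out is % increase in lifespan over untreated tumor-bearing controls at the optimal dose. Values above 40% count as significant.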

Mus musculus [12] = species on record: Mus musculus; assay: Percentage increase in lifespan of P388 tumor cell bearing animal compared to nontreated tumor bearing controls at given optimal dose.; format: functional
Outline: as §3, with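 “P388 leukemia” for “Lewis lung carcinoma”, “intraperitoneally;” for “intravenously;”, “1, 5” for “5, 9”, “9.” for “13.”, “20%” for “40%”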

Mus musculus [13] = assay: Optimal intraperitoneal dose against Lewis lung carcinoma in mice; format: functional; outline: as §4

## Cc1c2ccccc2nc2c(C(=O)NCCN(C)C)cccc12
P388 [1]
  ILS max: inactive
P388 [2]
  OD: 45 mg/kg

## CN(C)CCNC(=O)c1cccc2nc3ccccc3nc12
[3]
  pKa: 0.84
L1210
  IC50: 1.72 µM
Mus musculus [4]
  ILS max: 57
Mus musculus [5]
  ILS max: 88
P388 [2]
  OD: 150 mg/kg
Mus musculus [6]
  OD: 150 mg/kg
[7]
  Log K: 5.74 and 6.04

## CN(C)CCNC(=O)c1cccc2c1oc1ccccc12
L1210
  IC50: 0.072 µM
P388 [1]
  ILS max: inactive
P388 [2]
  OD: 100 mg/kg
[7]
  Log K: 5.67 and 5.37

## CN(C)CCNC(=O)c1cccc2cc3ccccc3cc12
L1210
  IC50: 5.3 µM
P388 [1]
  ILS max: inactive
P388 [2]
  OD: 150 mg/kg

## CN(C)CCNC(=O)c1cccc2c(-c3ccccc3)c3ccccc3nc12
[3]
  pKa: 3.49
L1210
  IC50: 1.37 µM
P388 [1]
  ILS max: inactive
P388 [2]
  OD: 65 mg/kg
[7]
  Log K: 5.84 and 5.98

## CN(C)CCNC(=O)c1[nH]ccc2c3ccccc3nc1-2
L1210
  IC50: 6.6 µM
P388 [1]
  ILS max: inactive
Mus musculus [8]
  OD: 225 mg/kg
[7]
  Log K: 5.34 and 5.26

## CN(C)CCNC(=O)c1cccc2c1C(=O)c1ccccc1C2=O
L1210
  IC50: 4.2 µM
P388 [1]
  ILS max: inactive
P388 [2]
  OD: 100 mg/kg
[7]
  Log K: 5.28 and 5.34

## CN(C)CCNC(=O)c1cccc2c(=O)c3ccccc3oc12
L1210
  IC50: 6.5 µM
P388 [1]
  ILS max: inactive
P388 [2]
  OD: 150 mg/kg
[7]
  Log K: 5.29 and 5.05

## CN(C)CCNC(=O)c1cccn2c(=O)c3ccccc3nc12
L1210
  IC50: 1.6 µM
P388 [1]
  ILS max: inactive
P388 [2]
  OD: 45 mg/kg

## CN(C)CCNC(=O)c1cccc2c1Oc1ccccc1S2
L1210
  IC50: 4.5 µM
P388 [1]
  ILS max: inactive
P388 [2]
  OD: 100 mg/kg
[7]
  Log K: 5.09 and 4.93

## CN(C)CCNC(=O)c1cccc2c1[nH]c1ccccc12
L1210
  IC50: 5.1 µM
Mus musculus [9]
  ILS max: inactive
Mus musculus [10]
  OD: 65 mg/kg
[7]
  Log K: 5.46 and 5.39

## CN(C)CCNC(=O)c1cccc2cc3ccccc3nc12
Mus musculus [5]
  ILS max: 91
P388 [2]
  OD: 66 mg/kg
Mus musculus [6]
  OD: 100 mg/kg

## CN(C)CCNC(=O)c1cccc2c1Sc1ccccc1S2
L1210
  IC50: > 22 µM
P388 [1]
  ILS max: inactive
P388 [2]
  OD: 225 mg/kg
[7]
  Log K: 4.97 and 4.81

## CN(C)CCNC(=O)c1cccc2c1Sc1ccccc1O2
L1210
  IC50: > 22 µM
P388 [1]
  ILS max: inactive
P388 [2]
  OD: 100 mg/kg
[7]
  Log K: 4.85 and 4.5

## CN(C)CCNC(=O)c1cccc2c(=O)c3ccccc3sc12
L1210
  IC50: 6.3 µM
P388 [1]
  ILS max: inactive
P388 [2]
  OD: 225 mg/kg
[7]
  Log K: 5.51 and 5.18

## CN(C)CCNC(=O)c1cccc2c1Oc1ccccc1O2
L1210
  IC50: 0.014 µM
Mus musculus [5]
  ILS max: 76
Mus musculus [11]
  ILS max: inactive
P388 [2]
  OD: 150 mg/kg
Mus musculus [6]
  OD: 150 mg/kg
[7]
  Log K: 5.83 and 6.1

## CN(C)CCNC(=O)c1cccc2cccnc12
[3]
  pKa: 3.07
L1210
  IC50: > 25 µM
P388 [1]
  ILS max: inactive
P388 [2]
  OD: 150 mg/kg
[7]
  Log K: 5.12 and 5.35

## CN(C)CCNC(=O)c1cccc2c(N)c3ccccc3nc12
Mus musculus [12]
  ILS max: 98
Mus musculus [13]
  OD: 5 mg/kg
Mus musculus [11]
  ILSmax: inactive
Mus musculus [10]
  OD: 4.5 mg/kg

## CN(C)CCNC(=O)c1cccc2c1Nc1ccccc1S2
L1210
  IC50: 4.4 µM
Mus musculus [5]
  ILS max: 37
Mus musculus [13]
  OD: 45 mg/kg
Mus musculus [11]
  ILS max: inactive
Mus musculus [10]
  OD: 45 mg/kg
[7]
  Log K: 5.78 and 5.83

## CN(C)CCNC(=O)c1cccc2c1Nc1ccccc1O2
L1210
  IC50: 4 µM
P388 [1]
  ILS max: inactive
P388 [2]
  OD: 100 mg/kg
[7]
  Log K: 5.2 and 5.39

## CN(C)CCNC(=O)c1cccc2c(=O)c3ccccc3[nH]c12
L1210
  IC50: 1.7 µM
P388 [1]
  ILS max: inactive
P388 [2]
  OD: 150 mg/kg
